ChEMBL document CHEMBL2010745, “Optimization of the First Selective Steroid-11β-hydroxylase (CYP11B1) Inhibitors for the Treatment of Cortisol Dependent Diseases” (ACS Med Chem Lett, 2011)

Key:
[1] = species on record: Homo sapiens; assay: Selectivity ratio of IC50 for human CYP11B2 to IC50 for human CYP11B1
[2] = target: T1, Cytochrome P450 11B2, mitochondrial (Homo sapiens, UniProt P19099); assay: Inhibition of human CYP11B2 expressed in hamster V79 MZ cells using [3H] 11 deoxycorticosterone as substrate by HPLC radioflow detector; format: cell-based
T1 sequence (P19099 whole entry): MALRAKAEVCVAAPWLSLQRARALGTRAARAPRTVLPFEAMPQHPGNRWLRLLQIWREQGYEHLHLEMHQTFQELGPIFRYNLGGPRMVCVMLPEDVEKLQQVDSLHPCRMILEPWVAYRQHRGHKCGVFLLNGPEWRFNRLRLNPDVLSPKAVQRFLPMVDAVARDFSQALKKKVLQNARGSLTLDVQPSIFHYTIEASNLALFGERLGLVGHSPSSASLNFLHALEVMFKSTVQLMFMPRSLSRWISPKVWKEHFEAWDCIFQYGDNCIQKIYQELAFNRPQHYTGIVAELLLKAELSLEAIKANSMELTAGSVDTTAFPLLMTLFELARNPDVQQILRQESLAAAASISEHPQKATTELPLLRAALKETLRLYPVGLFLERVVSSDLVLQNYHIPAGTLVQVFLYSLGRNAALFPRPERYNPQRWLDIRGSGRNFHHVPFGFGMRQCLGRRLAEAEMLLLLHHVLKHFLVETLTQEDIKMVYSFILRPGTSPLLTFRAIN

[3] = target: T2, CYP17 (Homo sapiens, UniProt P05093); assay: Inhibition of human recombinant CYP17 expressed in Escherichia coli using progesterone as substrate at 2 uM; settings: probe progesterone
T2 sequence (P05093 whole entry): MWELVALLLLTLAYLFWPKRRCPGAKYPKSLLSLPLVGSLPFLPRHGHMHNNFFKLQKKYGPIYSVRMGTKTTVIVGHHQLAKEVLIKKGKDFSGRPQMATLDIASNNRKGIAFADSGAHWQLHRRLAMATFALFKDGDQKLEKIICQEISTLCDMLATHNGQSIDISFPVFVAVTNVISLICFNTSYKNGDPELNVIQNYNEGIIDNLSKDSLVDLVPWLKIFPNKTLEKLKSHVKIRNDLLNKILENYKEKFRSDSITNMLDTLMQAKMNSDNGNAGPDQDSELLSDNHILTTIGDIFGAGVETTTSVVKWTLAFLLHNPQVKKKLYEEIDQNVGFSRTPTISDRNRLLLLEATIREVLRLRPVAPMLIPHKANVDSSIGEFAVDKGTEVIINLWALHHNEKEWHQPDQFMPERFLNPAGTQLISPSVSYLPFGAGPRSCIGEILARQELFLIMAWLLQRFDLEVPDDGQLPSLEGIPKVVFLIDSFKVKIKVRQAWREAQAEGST
Procedure, shortened: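 Recombinantly expressed human CYP17 with progesterone as substrate. Inhibition is reported as percent at an inhibitor concentration of 2.0 μM.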

[4] = target: T3, CYP19 (aromatase) (Homo sapiens, UniProt P11511); assay: Inhibition of CYP19 in human placental microsomes using [1beta-3H]androstenedione as substrate at 0.5 uM; settings: probe [1beta-3H]androstenedione
T3 sequence (P11511 whole entry): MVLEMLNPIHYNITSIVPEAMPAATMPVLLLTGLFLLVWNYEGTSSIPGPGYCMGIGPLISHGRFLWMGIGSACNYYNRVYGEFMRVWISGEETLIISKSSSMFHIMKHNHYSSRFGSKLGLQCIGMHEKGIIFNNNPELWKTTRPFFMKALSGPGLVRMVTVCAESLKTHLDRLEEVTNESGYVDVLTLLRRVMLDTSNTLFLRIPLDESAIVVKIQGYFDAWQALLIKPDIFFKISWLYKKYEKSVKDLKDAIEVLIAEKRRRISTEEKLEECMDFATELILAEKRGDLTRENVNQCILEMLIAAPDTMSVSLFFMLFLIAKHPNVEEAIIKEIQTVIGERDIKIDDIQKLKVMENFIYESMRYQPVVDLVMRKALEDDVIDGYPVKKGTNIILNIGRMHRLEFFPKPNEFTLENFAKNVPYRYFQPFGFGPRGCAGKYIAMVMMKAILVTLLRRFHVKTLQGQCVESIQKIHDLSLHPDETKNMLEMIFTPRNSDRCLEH

[5] = target: T1, Cytochrome P450 11B2, mitochondrial; assay: Inhibition of human CYP11B2 expressed in hamster V79 MZ cells using [3H] 11 deoxycorticosterone as substrate at 500 nM by HPLC radioflow detector; format: cell-based; settings: v79, 0.5 µM
[6] = target: T4, Cytochrome P450 11B1, mitochondrial (Homo sapiens, UniProt P15538); assay: Inhibition of human CYP11B1 expressed in hamster V79 MZ cells using [3H] 11 deoxycorticosterone as substrate by HPLC radioflow detector; format: cell-based
T4 sequence (P15538 whole entry): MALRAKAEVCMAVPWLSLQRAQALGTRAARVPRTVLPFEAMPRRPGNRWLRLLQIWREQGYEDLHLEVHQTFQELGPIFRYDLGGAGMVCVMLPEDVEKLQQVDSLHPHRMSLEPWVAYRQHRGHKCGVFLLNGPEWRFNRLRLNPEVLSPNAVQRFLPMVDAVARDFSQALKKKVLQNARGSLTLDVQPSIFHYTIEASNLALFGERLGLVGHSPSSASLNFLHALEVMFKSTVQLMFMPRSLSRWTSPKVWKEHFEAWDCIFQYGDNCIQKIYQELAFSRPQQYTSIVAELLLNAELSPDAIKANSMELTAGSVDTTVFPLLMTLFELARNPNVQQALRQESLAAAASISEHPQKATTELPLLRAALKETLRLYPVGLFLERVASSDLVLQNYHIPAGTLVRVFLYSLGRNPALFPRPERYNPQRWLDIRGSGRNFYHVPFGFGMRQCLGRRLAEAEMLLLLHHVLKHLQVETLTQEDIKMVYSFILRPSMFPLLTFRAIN

SMILES | Ratio IC50 [1] | IC50 [2] [nM] | inhibition at 2 µM [3] [%] | inhibition at 0.5 µM [4] [%] | inhibition (INH) [5] | IC50 [6] [nM]
Brc1ccc(Cn2ccnc2)cn1 |  | > 1000 |  |  |  | 
c1ccc(-c2cc(Cn3ccnc3)cnc2-c2ccccc2)cc1 | 2.4 |  | < 10 | < 10 |  | 
c1cn(Cc2ccc(-c3cncnc3)nc2)cn1 |  |  |  |  | Not Active | 
COc1ccccc1-c1ccc(Cn2ccnc2)cn1 | 26 |  | < 10 | < 10 |  | 
N#Cc1ncccc1Cn1ccnc1 |  | > 1000 |  |  |  | 
c1ccc2c(-c3ccc(Cn4ccnc4)cn3)csc2c1 | 29 |  | < 10 | < 10 |  | 
Clc1ncc(Cn2ccnc2)cc1Br | 3.4 |  |  |  |  | 
Clc1ncc(Cn2ccnc2)cc1-c1cccs1 | 6 | 416 | < 10 | < 10 |  | 73
c1cc(Cn2ccnc2)ccn1 |  | > 1000 |  |  |  | 
c1ccc(N(c2ccccc2)c2ccc(-c3ccc(Cn4ccnc4)cn3)cc2)cc1 |  |  | < 10 | < 10 | Not Active | 
c1ccc2c(-c3ccc(Cn4ccnc4)cn3)cccc2c1 | 49 |  | < 10 | < 10 |  | 
c1csc(-c2ncccc2Cn2ccnc2)c1 | 16 |  | < 10 | < 10 |  | 
c1ccc2sc(-c3ccc(Cn4ccnc4)cn3)cc2c1 | 1 |  |  |  |  | 
c1ccc2oc(-c3ccc(Cn4ccnc4)cn3)cc2c1 |  | > 1000 |  |  |  | 
c1ccc2c(-c3ccc(Cn4ccnc4)cn3)cncc2c1 | 10 |  |  |  |  | 
Brc1ncccc1Cn1ccnc1 | 15 |  | < 10 | < 10 |  | 
c1csc(-c2ccc(Cn3ccnc3)cn2)c1 | 17 |  | < 10 | < 10 |  | 
c1coc(-c2ccc(Cn3ccnc3)cn2)c1 | 31 |  | < 10 | < 10 |  | 
O=Cc1ccc(-c2ccc(Cn3ccnc3)cn2)s1 | 16 |  | < 10 | 19 |  | 
c1coc(-c2cc(Cn3ccnc3)cnc2-c2ccco2)c1 | 29 |  |  |  |  | 
c1cncc(Cn2ccnc2)c1 |  | > 1000 |  |  |  | 

Results, then the compound that gave them:

Ratio IC50 [1] | IC50 [2] [nM] | inhibition at 2 µM [3] [%] | inhibition at 0.5 µM [4] [%] | inhibition (INH) [5] | IC50 [6] [nM] | SMILES
18 |  |  |  |  |  | c1ccc(-c2ccc(Cn3ccnc3)cn2)cc1
 | > 1000 | < 10 | < 10 |  |  | Fc1cccc(-c2ccc(Cn3ccnc3)cn2)c1
26 |  | < 10 | < 10 |  |  | c1cn(Cc2ccc(-c3ccsc3)nc2)cn1
24 |  | < 10 | < 10 |  |  | Fc1ccccc1-c1ccc(Cn2ccnc2)cn1
31 |  | < 10 | < 10 |  |  | Nc1cccc(-c2ccc(Cn3ccnc3)cn2)c1
 | > 1000 | < 10 | < 10 |  |  | COc1ccc(-c2ccc(Cn3ccnc3)cn2)cc1
 | > 1000 |  |  |  |  | N#Cc1cccc(-c2ccc(Cn3ccnc3)cn2)c1
 | > 1000 |  |  |  | > 1000 | COc1ccc(-c2ccc(Cn3ccnc3)cn2)cn1
 | > 1000 |  |  |  |  | N#Cc1ccc(-c2ccc(Cn3ccnc3)cn2)cc1
 | > 1000 | < 10 | < 10 |  |  | O=Cc1ccc(-c2ccc(Cn3ccnc3)cn2)cc1
5 |  | < 10 | < 10 |  |  | Fc1ccc(-c2ccc(Cn3ccnc3)cn2)cc1F
5 |  | < 10 | < 10 |  |  | Nc1ccc(-c2ccc(Cn3ccnc3)cn2)cc1
21 |  | < 10 | < 10 |  |  | Nc1ccccc1-c1ccc(Cn2ccnc2)cn1
 | > 1000 | < 10 | < 10 |  |  | Cc1ccc(-c2ccc(Cn3ccnc3)cn2)cc1N
37 |  | < 10 | < 10 |  |  | c1cn(Cc2ccc(-c3ccoc3)nc2)cn1
 | > 1000 | < 10 | < 10 |  | > 1000 | COc1ccc(-c2ccc(Cn3ccnc3)cn2)cc1OC
3.5 |  |  |  |  |  | c1cc(-c2ccc(Cn3ccnc3)cn2)ccn1
3.2 |  |  |  |  |  | c1ccc2cc(-c3ccc(Cn4ccnc4)cn3)ccc2c1
8 |  |  |  |  |  | c1cncc(-c2ccc(Cn3ccnc3)cn2)c1
14 |  |  |  |  |  | Oc1ccc(-c2ccc(Cn3ccnc3)cn2)cc1F
2.6 |  |  | 30 |  |  | Clc1ccc(-c2ccc(Cn3ccnc3)cn2)s1
10 |  | < 10 | < 10 |  |  | Fc1ccc(-c2ccc(Cn3ccnc3)cn2)cc1
